Laboratory results reported in ChEMBL document CHEMBL1124554, “Chemical delivery systems for some penicillinase-resistant semisynthetic penicillins” (J Med Chem, 1989).

Assays:
[1] = (§1) Concentration of compound after 5 minutes in rabbit blood; assay type: ADME, organism-based, Oryctolagus cuniculus
[2] = Lipophilicity was determined by reversed-phase HPLC; conditions: extrapolated to 100% water
[3] = species on record: Rattus norvegicus; assay: Concentration of compound after 3 minutes in rat blood; assay type: functional, organism-based
[4] = Concentration of compound after 10 minutes in rabbit blood; assay type: ADME, organism-based, Oryctolagus cuniculus
[5] = species on record: Oryctolagus cuniculus; assay: Concentration of compound after 5 minutes in rabbit brain; assay type: functional, organism-based
Outline: (§2)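 Oxacillin at 20 mg/kg, or an equimolar dose of its CDS, given i.v. to male Sprague-Dawley rats (tail vein) or male New Zealand albino rabbits (ear vein). Vehicle was water/ethanol/propylene glycol at 20 mg/mL. Samples were rat trunk blood after decapitation or rabbit ear-vein blood, with brain removed and frozen. Oxacillin was assayed by B. subtilis ATCC 6633 paper-disk diffusion and by HPLC. Values are means of two determinations.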

[6] = Half-life in phosphate buffer (0.05 M, mu = 0.15) at 30 degree Celsius with pH 6.15; assay type: ADME
Outline: (§3)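 DMSO stock added to 10 mL phosphate buffer (0.05 M, μ = 0.15) at the stated pH. Timed samples were analyzed by HPLC, with UV detection at 360 nm for dihydro CDS forms and 260 nm for quaternary salts. Pseudo-first-order disappearance rate constants came from linear regression of log peak height versus time, and half-lives were derived from them.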

[7] = species on record: Oryctolagus cuniculus; assay: as §1; assay type: functional, organism-based; outline: as §2
[8] = Half-life in phosphate buffer (0.05 M, mu = 0.15) at 30 degree Celsius with pH 7.79; assay type: ADME; outline: as §3
[9] = Second-order oxidation rate constant determined using ferricyanide; assay type: ADME
Outline: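 Chemical oxidation with ferricyanide was run under pseudo-first-order conditions, with Fe(CN)6^3- in large excess over the CDS and pH held constant. Pseudo-first-order rates were measured at several ferricyanide concentrations, and the second-order constant (M^-1 s^-1) was derived from them.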

[10] = Half-life in phosphate buffer (0.05 M, mu = 0.15) at 30 degree Celsius with pH 8.14; assay type: ADME; outline: as §3
[11] = species on record: Oryctolagus cuniculus; assay: Concentration of compound after 10 min in rabbit brain; assay type: functional, organism-based; outline: as §2
[12] = Half-life at pH 7.4 in rat 10% brain homogenate; assay type: ADME
Outline: (§4)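 Fresh rat whole blood, or rat brain homogenized to 10% (w/v) in pH 7.4 phosphate buffer (1/20 M), spiked from DMSO stock to 40 μM final and held at 37 °C. Timed samples were extracted three times with 8% DMSO in acetonitrile, centrifuged, filtered and analyzed by HPLC. Pseudo-first-order rate constants came from log peak height versus time. Values are means of two determinations.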

[13] = Half-life at pH 7.4 in rat blood; assay type: ADME, organism-based; outline: as §4
[14] = Half-life at pH 7.4 in human blood; assay type: ADME, organism-based
Outline: (§5)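 Freshly collected rabbit or human whole blood, spiked from DMSO stock to 40 μM final and kept at 37 °C. Timed samples were extracted three times with 8% DMSO in acetonitrile, centrifuged, filtered and analyzed by HPLC. Pseudo-first-order rate constants came from linear regression of log peak height versus time.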

[15] = Half-life in phosphate buffer (0.05 M, mu = 0.15) at 30 degree Celsius with pH 7.45; assay type: ADME; outline: as §3
[16] = species on record: Oryctolagus cuniculus; assay: Concentration of compound after 10 min in rabbit blood; assay type: functional, organism-based; outline: as §2
[17] = species on record: Rattus norvegicus; assay: Concentration of compound after 3 minutes in rat brain; assay type: functional, organism-based; outline: as §2
[18] = Half-life in phosphate buffer (0.05 M, mu = 0.15) at 30 degree Celsius with pH 6.93; assay type: ADME; outline: as §3
[19] = Half-life at pH 7.4 in rabbit blood; assay type: ADME, organism-based, Oryctolagus cuniculus; outline: as §5
[20] = Half-life in phosphate buffer (0.05 M, mu = 0.15) at 30 degree Celsius with pH 7.43; assay type: ADME; outline: as §3
[21] = Half-life in phosphate buffer (0.05 M, mu = 0.15) at 30 degree Celsius with pH 6.07; assay type: ADME; outline: as §3
[22] = Half-life in phosphate buffer (0.05 M, mu = 0.15) at 30 degree Centigrade with pH 6.88; assay type: ADME; outline: as §3
[23] = Half-life in phosphate buffer (0.05 M, mu = 0.15) at 30 degree Celsius with pH 8.05; assay type: ADME; outline: as §3
[24] = Half-life in phosphate buffer (0.05 M, mu = 0.15) at 30 degree Celsius with pH 7.73; assay type: ADME; outline: as §3
[25] = species on record: Homo sapiens; assay: Half-life at pH 7.4 in human blood; Compound insoluble; assay type: ADME, organism-based; outline: as §5
[26] = species on record: Oryctolagus cuniculus; assay: Half-life at pH 7.4 in rabbit blood; Compound insoluble; assay type: ADME, organism-based; outline: as §5
[27] = Half-life in phosphate buffer (0.05 M, mu = 0.15) at 30 degree Celsius and pH 6.93; assay type: ADME; outline: as §3
[28] = Half-life in phosphate buffer (0.05 M, mu = 0.15) at 30 degree Celsius and pH 6.15; assay type: ADME; outline: as §3
[29] = Half-life in phosphate buffer (0.05 M, mu = 0.15) at 30 degree Celsius and pH 7.45; assay type: ADME; outline: as §3

Row | SMILES | Log k [2] | half-life [8] [min] | ko [9] [M⁻¹ s⁻¹] | half-life [10] [min] | half-life [12] [min] | half-life [13] [min] | half-life [20] [min] | half-life [21] [min] | half-life [22] [min] | half-life [24] [min] | further results
1 | Cc1onc(-c2ccccc2)c1C(=O)N[C@@H]1C(=O)N2[C@@H]1SC(C)(C)[C@@H]2C(=O)[O-].[Na+] | 1.868 | – | – | – | – | – | – | – | – | – | concentration at 5 min [1]: 15300 ng/mL; Concentration [3]: 41.1 µg/mL; concentration at 10 min [4]: 9100 ng/mL
2 | Cc1onc(-c2ccccc2)c1C(=O)NC1C(=O)N2C1SC(C)(C)[C@@H]2C(=O)OCOC(=O)C1=CN(C)C=CC1 (some centres not stated) | 2.82 | 172 | 0.48 | 100 | 5.4 | 1.1 | – | – | – | – | Concentration [5]: 0.3 µg/mL; half-life [6]: 249 min; Concentration [7]: 4.6 µg/mL; Concentration [3]: 26.2 µg/mL; Concentration [11]: 0.3 µg/mL; half-life [14]: 7.5 min; half-life [15]: 196 min; Concentration [16]: 2.2 µg/mL; Concentration [17]: 2.1 µg/mL; half-life [18]: 277 min; half-life [19]: 23.7 min
3 | Cc1onc(-c2ccccc2Cl)c1C(=O)NC1C(=O)N2C1SC(C)(C)[C@@H]2C(=O)OCOC(=O)c1ccc[n+](C)c1.[I-] (some centres not stated) | – | – | – | – | 1.1 | 0.6 | 3.5 | 56 | 11.3 | 2.1 | half-life [23]: 1 min
4 | Cc1onc(-c2c(Cl)cccc2Cl)c1C(=O)NC1C(=O)N2C1SC(C)(C)[C@@H]2C(=O)OCOC(=O)C1=CN(C)C=CC1 (some centres not stated) | 3.41 | 932 | 0.23 | 598 | 12.6 | 4.1 | – | – | – | – | half-life [6]: 464 min; half-life [15]: 1030 min; half-life [18]: 1010 min
5 | Cc1onc(-c2ccccc2Cl)c1C(=O)NC1C(=O)N2C1SC(C)(C)[C@@H]2C(=O)OCOC(=O)C1=CN(C)C=CC1 (some centres not stated) | 3.06 | 305 | 0.36 | 165 | 10 | 3.8 | – | – | – | – | half-life [6]: 350 min; half-life [15]: 377 min; half-life [18]: 506 min
6 | COc1cccc(OC)c1C(=O)N[C@@H]1C(=O)N2[C@@H]1SC(C)(C)[C@@H]2C(=O)[O-].[Na+] | 0.658 | – | – | – | – | – | – | – | – | – | –
7 | COc1cccc(OC)c1C(=O)NC1C(=O)N2C1SC(C)(C)[C@@H]2C(=O)OCOC(=O)c1ccc[n+](C)c1.[I-] (some centres not stated) | – | – | – | – | 1.1 | 1 | 3.6 | 58.6 | 12 | 2 | T1/2 [25]: Insoluble; half-life [23]: 1 min; T1/2 [26]: Insoluble
8 | COc1cccc(OC)c1C(=O)NC1C(=O)N2C1SC(C)(C)[C@@H]2C(=O)OCOC(=O)C1=CN(C)C=CC1 (some centres not stated) | 2.28 | 103 | 0.701 | 55.7 | 8 | 0.2 | – | – | – | – | half-life [27]: 238 min; half-life [28]: 130 min; half-life [14]: 116 min; half-life [29]: 134 min; half-life [19]: 10.7 min
9 | Cc1onc(-c2ccccc2Cl)c1C(=O)NC1C(=O)N2C1SC(C)(C)[C@@H]2C(=O)[O-].[Na+] (some centres not stated) | 2.097 | – | – | – | – | – | – | – | – | – | –
10 | Cc1onc(-c2ccccc2)c1C(=O)NC1C(=O)N2C1SC(C)(C)[C@@H]2C(=O)OCOC(=O)c1ccc[n+](C)c1.[I-] (some centres not stated) | – | – | – | – | 1.2 | 0.7 | 3.4 | 49 | 10.3 | 1.9 | half-life [23]: 1.1 min
11 | Cc1onc(-c2c(Cl)cccc2Cl)c1C(=O)NC1C(=O)N2C1SC(C)(C)[C@@H]2C(=O)[O-].[Na+] (some centres not stated) | 2.435 | – | – | – | – | – | – | – | – | – | –
12 | Cc1onc(-c2c(Cl)cccc2Cl)c1C(=O)NC1C(=O)N2C1SC(C)(C)[C@@H]2C(=O)OCOC(=O)c1ccc[n+](C)c1.[I-] (some centres not stated) | – | – | – | – | 1 | 0.7 | 3.9 | 44.4 | 14.7 | 2.9 | –
